In ChEMBL document CHEMBL1143914, “Synthesis and cytotoxic activity of diosgenyl saponin analogues” (Bioorg Med Chem, 2008):
Calls of active or inactive are those of the source. No cut-off for these calls is given here.

Experiments:
Type in all cases: functional, cell-based
[1] = system: SK-N-SH; assay: Cytotoxicity against human SK-N-SH cells after 72 hrs by MTT assay
How it was run: (§1)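 Cells grown in DMEM with 10% FBS at 37 °C, 5% CO2. 2000 cells per well in 96-well plates, allowed to adhere. Compounds were dissolved in DMSO, diluted in medium and added at 0–30 µM, 8 wells per concentration, for 72 h. MTT at 0.5 mg/mL for 4 h, then DMSO solubilization and absorbance at 490 nm. IC50 from concentration plots; at least 2 independent assays.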

[2] = system: MCF7; assay: Cytotoxicity against human MCF7 cells after 72 hrs by MTT assay; settings: MCF7, 72 h; how it was run: as §1
[3] = system: HeLa; assay: Cytotoxicity against human HeLa cells after 72 hrs by MTT assay; how it was run: as §1
[4] = system: MCF7; assay: Cell cycle arrest in human MCF7 cells assessed as G2 phase accumulation
[5] = system: SK-N-SH; assay: Cell cycle arrest in human SK-N-SH cells assessed as G1 phase accumulation

CC(=O)N[C@@H](C)C(=O)N[C@H]1[C@H](O[C@H]2CC[C@@]3(C)C(=CC[C@H]4[C@@H]5C[C@@H]6O[C@]7(CC[C@@H](C)CO7)[C@@H](C)[C@@H]6[C@@]5(C)CC[C@@H]43)C2)O[C@H](CO)[C@@H](O)[C@@H]1O
IC50 [1]: 15.3 µM | IC50 [2]: 11 µM | IC50 [3]: 20 µM

CC(=O)N[C@H]1[C@H](O[C@H]2CC[C@@]3(C)C(=CC[C@H]4[C@@H]5C[C@@H]6O[C@]7(CC[C@@H](C)CO7)[C@@H](C)[C@@H]6[C@@]5(C)CC[C@@H]43)C2)O[C@H](CO)[C@@H](O)[C@@H]1O
IC50 [1]: 11.6 µM | IC50 [2]: 18.3 µM | IC50 [3]: 21.5 µM

C[C@@H]1CC[C@@]2(OC1)O[C@H]1C[C@H]3[C@@H]4CC=C5C[C@@H](O[C@@H]6O[C@H](CO)[C@@H](O)[C@H](O)[C@H]6NC(=O)c6ccccc6)CC[C@]5(C)[C@H]4CC[C@]3(C)[C@H]1[C@@H]2C
Activity [4]: Active | IC50 [1]: 14.9 µM | IC50 [2]: 19.4 µM | Activity [5]: Active | IC50 [3]: 18 µM

C[C@@H]1CC[C@@]2(OC1)O[C@H]1C[C@H]3[C@@H]4CC=C5C[C@@H](O[C@H]6O[C@@H](CO)[C@H](O)[C@@H](O)[C@@H]6NC(=O)CCCCC(=O)N[C@H]6[C@H](O[C@H]7CC[C@@]8(C)C(=CC[C@H]9[C@@H]%10C[C@@H]%11O[C@]%12(CC[C@@H](C)CO%12)[C@@H](C)[C@@H]%11[C@@]%10(C)CC[C@@H]98)C7)O[C@H](CO)[C@@H](O)[C@@H]6O)CC[C@]5(C)[C@H]4CC[C@]3(C)[C@H]1[C@@H]2C
IC50 [1]: 19.5 µM | IC50 [2]: 19.2 µM | IC50 [3]: > 20 µM

C[C@@H]1CC[C@@]2(OC1)O[C@H]1C[C@H]3[C@@H]4CC=C5C[C@@H](O[C@@H]6O[C@H](CO)[C@@H](O)[C@H](O)[C@H]6NC(=O)CCCCC(=O)O)CC[C@]5(C)[C@H]4CC[C@]3(C)[C@H]1[C@@H]2C
IC50 [1]: 16.3 µM | IC50 [2]: 11.3 µM | IC50 [3]: > 20 µM

C[C@@H]1CC[C@@]2(OC1)O[C@H]1C[C@H]3[C@@H]4CC=C5C[C@@H](O[C@@H]6O[C@H](CO)[C@@H](O)[C@H](O)[C@H]6NC(=O)CCCCC6CCSS6)CC[C@]5(C)[C@H]4CC[C@]3(C)[C@H]1[C@@H]2C (stereo partly drawn) [ALPHA LIPOYL]
IC50 [1]: 4.8 µM | IC50 [2]: 6.9 µM | IC50 [3]: 7.3 µM

C[C@@H]1CC[C@@]2(OC1)O[C@H]1C[C@H]3[C@@H]4CC=C5C[C@@H](O[C@@H]6O[C@H](CO)[C@@H](O)[C@H](O)[C@H]6NC(=O)CCC(=O)O)CC[C@]5(C)[C@H]4CC[C@]3(C)[C@H]1[C@@H]2C
IC50 [1]: 14.1 µM | IC50 [2]: 22 µM | IC50 [3]: 13.9 µM
